{"source": "paper PMC7024744", "about": "(Journal of Pesticide Science, 2020)", "key": {"V. mali": {"system": "V. mali", "assay": "fungicidal activity in vitro, mycelium growth rate method", "assay_type": "cell-based", "details": "Cytospora mali, read-out: Antifungal activity in vitro, inhibition, V. mali", "summary_of_the_method": "(§1)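 Mycelium growth rate method. Test compounds were dissolved in acetone as a 100 mg/L stock and tested at 50 mg/L. Boscalid served as positive control and acetone as negative control. Plates were incubated at 25°C. Inhibition (%) was calculated from the average mycelial diameter (mm) with compound versus the negative-control diameter.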"}, "porcine SDH": {"target": "porcine SDH (Sus scrofa, UniProt A5GZW8+D0VWV4+Q007T0+Q0QF01)", "sequence (Q0QF01 43-664)": "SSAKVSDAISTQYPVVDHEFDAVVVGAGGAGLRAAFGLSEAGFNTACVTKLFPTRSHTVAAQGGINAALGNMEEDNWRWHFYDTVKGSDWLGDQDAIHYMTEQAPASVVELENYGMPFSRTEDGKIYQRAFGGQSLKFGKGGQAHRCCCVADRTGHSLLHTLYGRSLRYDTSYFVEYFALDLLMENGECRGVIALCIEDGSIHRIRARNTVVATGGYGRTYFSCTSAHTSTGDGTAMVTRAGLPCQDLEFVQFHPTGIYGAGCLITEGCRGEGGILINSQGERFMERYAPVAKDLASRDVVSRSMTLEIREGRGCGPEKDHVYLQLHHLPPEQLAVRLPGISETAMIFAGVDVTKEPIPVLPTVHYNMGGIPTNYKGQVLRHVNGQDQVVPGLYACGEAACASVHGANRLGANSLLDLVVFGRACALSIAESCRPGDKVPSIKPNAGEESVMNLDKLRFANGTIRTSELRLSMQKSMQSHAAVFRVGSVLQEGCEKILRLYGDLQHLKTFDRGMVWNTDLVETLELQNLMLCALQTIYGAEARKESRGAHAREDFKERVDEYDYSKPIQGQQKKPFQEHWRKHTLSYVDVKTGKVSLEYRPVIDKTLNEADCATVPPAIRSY", "sequence (Q007T0 29-280)": "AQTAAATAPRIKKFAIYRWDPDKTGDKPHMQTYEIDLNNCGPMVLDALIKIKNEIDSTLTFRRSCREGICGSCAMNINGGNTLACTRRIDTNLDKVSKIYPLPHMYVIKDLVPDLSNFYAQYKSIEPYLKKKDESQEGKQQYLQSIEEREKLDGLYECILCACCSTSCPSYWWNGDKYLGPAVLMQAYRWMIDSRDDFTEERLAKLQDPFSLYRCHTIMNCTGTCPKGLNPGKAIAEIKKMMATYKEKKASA", "sequence (D0VWV4 30-169)": "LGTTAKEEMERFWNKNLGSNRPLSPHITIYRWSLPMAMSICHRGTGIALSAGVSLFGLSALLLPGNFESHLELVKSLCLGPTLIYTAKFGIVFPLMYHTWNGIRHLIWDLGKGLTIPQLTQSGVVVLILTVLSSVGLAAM", "sequence (A5GZW8 37-159)": "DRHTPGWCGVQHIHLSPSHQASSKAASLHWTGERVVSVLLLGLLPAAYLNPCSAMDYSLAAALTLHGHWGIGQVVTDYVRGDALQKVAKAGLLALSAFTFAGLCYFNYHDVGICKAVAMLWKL", "assay": "SDH enzymatic inhibition assay", "assay_type": "biochemical, swine", "summary_of_the_method": "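Porcine SDH quantified by double-antibody sandwich ELISA. Plates were coated with purified porcine SDH antibody, then monoclonal antibody and HRP-labelled SDH antibody were added. After washing, TMB substrate was added, followed by acid. OD was read at 450 nm. SDH activity concentration was taken from a standard curve of standard-substance concentration against OD and corrected for sample dilution.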"}, "B. cinerea": {"system": "B. cinerea", "assay": "fungicidal activity in vitro, mycelium growth rate method", "assay_type": "cell-based", "details": "Botrytis cinerea, read-out: Antifungal activity in vitro, inhibition, B. cinerea", "summary_of_the_method": "as §1"}}}
{"smiles": "O=C(Nc1ccccc1-c1ccc(Cl)cc1)c1cccnc1Cl", "note": "[Boscalid]", "values": [{"measurement": "inhibition at 50 µg/mL", "setting": "V. mali", "result": 100, "unit": "%"}, {"measurement": "IC50", "setting": "porcine SDH", "result": 1670, "unit": "nM"}, {"measurement": "inhibition at 0.5 µM", "setting": "porcine SDH; read-out: SDH enzymatic inhibition, Inhibition (%) 0.5 µM", "result": 21.6, "unit": "%"}, {"measurement": "inhibition at 1 µM", "setting": "porcine SDH; read-out: SDH enzymatic inhibition, Inhibition (%) 1 µM", "result": 43.3, "unit": "%"}, {"measurement": "inhibition at 2 µM", "setting": "porcine SDH; read-out: SDH enzymatic inhibition, Inhibition (%) 2 µM", "result": 53.6, "unit": "%"}, {"measurement": "inhibition at 8 µM", "setting": "porcine SDH; read-out: SDH enzymatic inhibition, Inhibition (%) 8 µM", "result": 81, "unit": "%"}, {"measurement": "inhibition at 50 µg/mL", "setting": "B. cinerea", "result": 100, "unit": "%"}]}
